Common to all, as to assay type: functional
Experiment [1] has as its system Staphylococcus aureus. Nature of the experiment: Antimicrobial activity against methicillin-resistant Staphylococcus aureus 4 after 24 hrs. The method, boiled down: (§1)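 Overnight 37 °C Mueller-Hinton broth cultures of clinical isolates or strain COL were diluted in 0.85% NaCl and spotted by inoculator at about 10⁶ cfu/mL. Plates were held 37 °C for 24 h. MIC was taken as the lowest concentration giving complete growth inhibition.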

The subject of experiment [2] is Staphylococcus aureus. As to the kind of experiment: Antimicrobial activity against methicillin-resistant Staphylococcus aureus 1 after 24 hrs. The method, boiled down:
as §1

Experiment [3] concerns Staphylococcus aureus. Nature of the experiment: Antimicrobial activity against methicillin-resistant Staphylococcus aureus 2 after 24 hrs. The essentials:
as §1

The subject of experiment [4] is Staphylococcus aureus. Nature of the experiment: Antimicrobial activity against methicillin-resistant Staphylococcus aureus COL after 24 hrs. The essentials: as §1
Experiment [5] in a line: DPPH radical scavenging activity assessed as ratio of absorbance at 20 uM relative to L-cysteine. The essentials:
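Test compound at 20 μM in ethanolic solution, mixed with ethanol, 50 mM MES buffer (pH 5.5) and 0.5 mM DPPH in ethanol. Decrease in absorbance at 517 nm read after 30 min. L-Cysteine served as reference. Value given as the ratio of absorbance between L-cysteine and test compound.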
Background: Loss of DPPH colour is used to gauge radical scavenging.

Experiment [6] relates to Staphylococcus aureus. As to the kind of experiment: Antimicrobial activity against methicillin-resistant Staphylococcus aureus 5 after 24 hrs. The method, boiled down: as §1
The subject of experiment [7] is Staphylococcus aureus. As to the kind of experiment: Antimicrobial activity against methicillin-resistant Staphylococcus aureus 12 after 24 hrs. The essentials:
as §1

In experiment [8] the test system is Staphylococcus aureus. As to the kind of experiment: Antimicrobial activity against methicillin-resistant Staphylococcus aureus 8 after 24 hrs. The method, boiled down:
as §1

≈ marks a conversion by molar mass, not a printed value.

On to `O=C(OC[C@H]1O[C@@H](Oc2cc(O)cc(/C=C/c3ccc(O)cc3)c2)[C@H](O)[C@@H](O)[C@@H]1O)c1cc(O)c(O)c(O)c1`, for which the MIC in experiment [1] was 125 µg/mL (≈ 230 µM); in experiment [2] it was 125 µg/mL (≈ 230 µM); in experiment [3] it was 125 µg/mL (≈ 230 µM); in experiment [4], > 250 µg/mL; in experiment [6], > 250 µg/mL; in experiment [7], 250 µg/mL (≈ 461 µM). The compound further displayed an MIC in experiment [8] of 125 µg/mL (≈ 230 µM). In addition, the Ratio in experiment [5] was found to be 1.3.

For the compound `CC(=O)O[C@@H]1CO[C@@H](Oc2cc(O)cc(/C=C/c3ccc(O)cc3)c2)[C@H](O)[C@H]1O`, in experiment [5], the Ratio came to 0.2.

Turning to `OC[C@H]1O[C@@H](Oc2cc(O)cc(/C=C/c3ccc(O)cc3)c2)[C@H](O)[C@@H](O)[C@@H]1O`, the Ratio in experiment [5] was 0.54.

For `OC[C@H]1O[C@@H](Oc2cc(O)cc(/C=C/c3ccccc3)c2)[C@H](O)[C@@H](O)[C@@H]1O`, in experiment [5], the Ratio is 0.14.

On to `Oc1ccc(/C=C/c2cc(O)cc(O[C@@H]3OC[C@@H](O)[C@H](O)[C@H]3O)c2)cc1`, for which the Ratio in experiment [5] came out at 0.42.

With `Cc1onc(-c2ccccc2)c1C(=O)N[C@@H]1C(=O)N2[C@@H]1SC(C)(C)[C@@H]2C(=O)O` [OXACILLIN], the minimal inhibitory concentration (MIC) in experiment [1] was 256 µg/mL (≈ 638 µM); in experiment [2], 512 µg/mL (≈ 1280 µM); in experiment [3], 256 µg/mL (≈ 638 µM); in experiment [4], 512 µg/mL (≈ 1280 µM); in experiment [6] it was 256 µg/mL (≈ 638 µM); in experiment [7], 512 µg/mL (≈ 1280 µM). Also, the minimal inhibitory concentration (MIC) in experiment [8] came out at 256 µg/mL (≈ 638 µM).

Consider `Oc1cc(O)cc(/C=C/c2ccccc2)c1` [PINOSYLVIN], for which the MIC in experiment [1] is > 250 µg/mL; in experiment [2], > 250 µg/mL; in experiment [3] it was > 250 µg/mL; in experiment [4] it was 125 µg/mL (≈ 589 µM); in experiment [6], 125 µg/mL (≈ 589 µM); in experiment [7], > 250 µg/mL. The MIC in experiment [8] was > 250 µg/mL. The Ratio in experiment [5] was found to be 0.52.

With `Oc1ccc(/C=C/c2cc(O)cc(O)c2)cc1` [RESVERATROL], the MIC in experiment [1], in experiment [2], in experiment [3], in experiment [4], in experiment [6] and in experiment [7] was > 250 µg/mL in each case. The minimal inhibitory concentration (MIC) in experiment [8] is > 250 µg/mL. Moreover, the Ratio in experiment [5] came out at 1.77.

A word on the MIC: it is the smallest concentration in the dilution series that meets the test's criterion for growth inhibition.

The values above are taken from ChEMBL document CHEMBL1151238, “New stilbene derivatives from Calligonum leucocladum” (2004).
